Measurements taken from ChEMBL document CHEMBL1122892, “Mineralocorticoid properties of potential metabolites of 18-hydroxydeoxycorticosterone and 18-hydroxyprogesterone” (J Med Chem, 1985).

Key:
[1] = target: T1, Mineralocorticoid receptor (Rattus norvegicus) (UniProt P22199); experiment: Mineralocorticoid activity in vivo expressed as a ratio (M/DOCA) of the urinary sodium/potassium excretion transformations after deoxy-corticosterone acetate treatment.; format: functional, organism-based; details: Urine
T1 sequence (whole entry): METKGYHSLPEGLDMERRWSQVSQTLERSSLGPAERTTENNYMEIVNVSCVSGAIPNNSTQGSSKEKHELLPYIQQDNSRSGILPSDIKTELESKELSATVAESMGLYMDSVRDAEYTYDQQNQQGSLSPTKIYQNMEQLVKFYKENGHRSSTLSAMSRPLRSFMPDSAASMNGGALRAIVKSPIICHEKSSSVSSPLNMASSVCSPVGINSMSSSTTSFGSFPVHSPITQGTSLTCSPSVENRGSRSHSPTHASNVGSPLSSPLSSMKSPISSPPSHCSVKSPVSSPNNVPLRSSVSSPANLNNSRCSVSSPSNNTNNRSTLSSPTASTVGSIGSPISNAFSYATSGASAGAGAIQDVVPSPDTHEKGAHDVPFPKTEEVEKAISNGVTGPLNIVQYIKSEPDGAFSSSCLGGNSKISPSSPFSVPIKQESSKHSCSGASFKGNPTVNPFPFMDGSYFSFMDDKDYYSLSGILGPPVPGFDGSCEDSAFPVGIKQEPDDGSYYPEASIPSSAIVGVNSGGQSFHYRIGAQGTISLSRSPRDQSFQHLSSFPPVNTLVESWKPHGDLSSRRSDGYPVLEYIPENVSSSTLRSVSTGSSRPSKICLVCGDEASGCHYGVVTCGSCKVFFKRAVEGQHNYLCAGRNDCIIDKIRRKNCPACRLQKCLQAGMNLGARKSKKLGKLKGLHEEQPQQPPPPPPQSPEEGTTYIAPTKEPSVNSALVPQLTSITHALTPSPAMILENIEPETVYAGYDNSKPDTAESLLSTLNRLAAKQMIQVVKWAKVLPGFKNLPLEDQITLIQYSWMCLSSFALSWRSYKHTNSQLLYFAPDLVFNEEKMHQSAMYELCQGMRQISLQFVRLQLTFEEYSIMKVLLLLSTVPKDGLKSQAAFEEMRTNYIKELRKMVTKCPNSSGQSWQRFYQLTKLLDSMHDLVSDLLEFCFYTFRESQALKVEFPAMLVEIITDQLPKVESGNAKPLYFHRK
How it was run: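 Saline-loaded (2.5 mL) adrenalectomized rats given 12 μg DOCA s.c. in oil plus test steroid 2.4 mg/animal s.c. in corn oil. Urine collected 4 h in metabolism cages, then voided by suprapubic pressure. Na and K measured by flame photometry as log(Na × 10/K). Ratio to DOCA-only controls (M/DOCA); >1.23 taken as antagonism, <0.85 as agonism.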

[2] = target: T1, Mineralocorticoid receptor (Rattus norvegicus); experiment: Binding affinity expressed as the percent inhibition of 2x10E-9 M [3H]aldosterone binding to the renal mineralocorticoid receptor by the presence of competing steroid (8x10E-8 M).
How it was run: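 Washed kidney slices from adrenalectomized rats incubated with 2 × 10^-9 M [3H]aldosterone plus 8 × 10^-8 M competing 18-hydroxy steroid and 2 × 10^-8 M dexamethasone, pH 7.2 Tris/phosphate saline buffer with Mg, Ca, dextrose. Homogenized; high-speed supernatant treated with charcoal-dextran to strip free ligand. Bound label counted as cpm/mg protein, nonspecific at 2 × 10^-7 M unlabeled aldosterone. Value is % inhibition; Student's t test vs 0%.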

Row | SMILES | Ratio [1] | Percent inhibition of [3H]aldosterone binding [2]
1 | CC(=O)OCC12CCC3C(CCC4=CC(=O)CCC43C)C1CCC2C(C)=O (stereo unspecified) | 1.19 | 25.5
2 | C[C@H]1OC(=O)C23CC[C@H]4[C@@H](CC[C@H]5CC(O)CCC54C)[C@@H]2CCC13 (stereo partly specified) | 0.61 | 
3 | C[C@H]1OC(=O)C23CC[C@H]4[C@@H](CC[C@H]5CC(=O)CCC54C)[C@@H]2CCC13 (stereo partly specified) | 0.96 | 10.5
4 | CC(=O)OCC12CCC3C(CC=C4CC(O)CCC43C)C1CCC2C(C)=O (stereo unspecified) | 1.95 | 0
5 | CC(=O)OC[C@]12CC[C@H]3[C@@H](CC[C@H]4C[C@@H](O)CC[C@@]43C)[C@@H]1CC[C@@H]2C(C)=O | 1.13 | 14.2
6 | CC1(O)OCC23CCC4C(CCC5=CC(=O)CCC54C)C2CCC13 (stereo unspecified) | 0.76 | 34.5
7 | CC1(O)OCC23CCC4C(CC=C5CC(O)CCC54C)C2CCC13 (stereo unspecified) | 0.5 | 10.1
8 | CC(=O)OCC12CC[C@H]3[C@@H](CC[C@H]4CC(O)CCC43C)[C@@H]1CCC2C(C)=O (stereo partly specified) | 0.99 | 0
9 | C[C@@H](O)C1CCC2C3CCC4=CC(=O)CCC4(C)C3CCC21CO (stereo partly specified) | 1.33 | 34.3
10 | CC(=O)OCC12CC[C@H]3[C@@H](CC[C@H]4CC(=O)CCC43C)[C@@H]1CCC2[C@@H](C)O (stereo partly specified) | 0.93 | 17
11 | C[C@H]1OC(=O)C23CCC4C(CC=C5CC(O)CCC54C)C2CCC13 (stereo partly specified) | 0.72 | 12.5
12 | CC12CCC(O)CC1=CCC1C2CCC23COC(O)(CO)C2CCC13 (stereo unspecified) | 0.71 | 3.5
13 | CC(=O)OC[C@]12CC[C@H]3[C@@H](CC[C@H]4CC(=O)CC[C@@]43C)[C@@H]1CC[C@@H]2[C@@H](C)O | 1.16 | 10.5
14 | C[C@@H](O)C1CC[C@H]2[C@@H]3CC[C@H]4CC(=O)CCC4(C)[C@H]3CCC12CO (stereo partly specified) | 1.03 | 13
15 | C[C@@H](O)C1CCC2C3CC=C4CC(O)CCC4(C)C3CCC21CO (stereo partly specified) | 0.89 | 5
16 | CC(=O)OCC12CCC3C(CCC4=CC(=O)CCC43C)C1CCC2[C@@H](C)O (stereo partly specified) | 1.16 | 13
17 | C[C@H]1OC(=O)C23CCC4C(CCC5=CC(=O)CCC54C)C2CCC13 (stereo partly specified) | 1.32 | 65
18 | C[C@@H](O)[C@H]1CC[C@H]2[C@@H]3CC[C@H]4CC(=O)CC[C@]4(C)[C@H]3CC[C@]12CO | 0.43 | 6.5
19 | CC12CCC(=O)C=C1CCC1C2CCC23COC(O)(CO)C2CCC13 (stereo unspecified) | 0.54 | 29.5
20 | C[C@H]1OC(=O)[C@]23CC[C@H]4[C@@H](CC[C@H]5CC(=O)CC[C@@]54C)[C@@H]2CC[C@H]13 | 0.87 | 0

The next lines start with the values.

Row | Ratio [1] | Percent inhibition of [3H]aldosterone binding [2] | SMILES
21 | 0.92 | 30 | CC1(O)OCC23CC[C@H]4[C@@H](CC[C@H]5CC(O)CCC54C)[C@@H]2CCC13 (stereo partly specified)
22 | 0.71 | 34 | CC(=O)OCC1(O)OCC23CCC4C(CCC5=CC(=O)CCC54C)C2CCC13 (stereo unspecified)
23 | 0.96 | 20 | CC(=O)OCC1(O)OC[C@]23CC[C@H]4[C@@H](CC[C@H]5CC(=O)CC[C@@]54C)[C@@H]2CC[C@H]13 (stereo partly specified)
24 | 0.69 | 3 | CC12CCC(=O)C[C@@H]1CC[C@H]1[C@@H]3CCC4C(O)(CO)OCC43CC[C@@H]12 (stereo partly specified)
25 | 0.55 | 7 | CC(=O)OCC1(O)OCC23CCC4C(CC=C5CC(O)CCC54C)C2CCC13 (stereo unspecified)
26 | 1.1 | 0 | CC(=O)OCC12CC[C@H]3[C@@H](CC[C@H]4CC(=O)CCC43C)[C@@H]1CCC2C(C)=O (stereo partly specified)
27 | 0.78 | 32 | C[C@]12CCC(=O)C[C@@H]1CC[C@@H]1[C@@H]2CC[C@]23COC(O)(CO)[C@H]2CC[C@@H]13 (stereo partly specified)
28 | 0.72 | 23.5 | C[C@@H](O)C1CC[C@H]2[C@@H]3CC[C@H]4CC(O)CCC4(C)[C@H]3CCC12CO (stereo partly specified)
29 | 0.91 | 8.3 | CC1(O)OCC23CC[C@H]4[C@@H](CC[C@H]5CC(=O)CCC54C)[C@@H]2CCC13 (stereo partly specified)
30 | 0.83 |  | CC(=O)OCC1(O)OC[C@]23CC[C@H]4[C@@H](CC[C@H]5C[C@@H](O)CC[C@@]54C)[C@@H]2CC[C@H]13 (stereo partly specified)
31 | 1.08 | 0 | CC(=O)OC[C@]12CC[C@H]3[C@@H](CC[C@H]4CC(=O)CC[C@@]43C)[C@@H]1CC[C@@H]2C(C)=O
32 | 0.96 | 0 | CC12CCC(O)C[C@@H]1CC[C@H]1[C@@H]3CCC4C(O)(CO)OCC43CC[C@@H]12 (stereo partly specified)
33 | 1.1 | 0 | CC(=O)OCC1(O)OCC23CC[C@H]4[C@@H](CC[C@H]5CC(O)CCC54C)[C@@H]2CCC13 (stereo partly specified)
34 | 0.91 |  | CC1(O)OC[C@]23CC[C@H]4[C@@H](CCC5C[C@@H](O)CC[C@@]54C)[C@@H]2CC[C@H]13 (stereo partly specified)
35 | 1.01 | 0 | CC1(O)OC[C@]23CC[C@H]4[C@@H](CC[C@H]5CC(=O)CC[C@@]54C)[C@@H]2CC[C@H]13 (stereo partly specified)
36 | 1.06 | 19.5 | C[C@]12CC[C@H](O)C[C@@H]1CC[C@@H]1[C@@H]2CC[C@]23COC(O)(CO)[C@H]2CC[C@@H]13 (stereo partly specified)
37 | 0.8 | 20 | CC(=O)OCC1(O)OCC23CC[C@H]4[C@@H](CC[C@H]5CC(=O)CCC54C)[C@@H]2CCC13 (stereo partly specified)
